Results as given in ChEMBL document CHEMBL3112469, “Substituted 2-phenylimidazopyridines: a new class of drug leads for human African trypanosomiasis” (J Med Chem, 2014).

How the values were obtained:
[1] = system: Trypanosoma brucei brucei; test: Antiparasitic activity against Trypanosoma brucei brucei BF427 assessed as growth inhibition by Alamar Blue assay; assay type: functional, organism-based
Summary of the method: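 Bloodstream-form T. brucei brucei BF427 grown with serial compound dilutions, each tested in triplicate. Growth quantified with AlamarBlue. Pentamidine isothionate included in every assay as positive control.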

[2] = system: HepG2; test: Cytotoxicity against human HepG2 cells after 48 hrs by Alamar Blue assay; assay type: cell-based; details: hepg2, 48 h
[3] = Cytotoxicity against human CRL8155 cells after 48 hrs by Alamar Blue assay; assay type: cell-based; details: crl8155, 48 h
[4] = system: L6; test: Cytotoxicity against rat L6 cells after 48 hrs by Alamar Blue assay; assay type: cell-based; details: l6, 48 h

SMILES | EC50 [1] [µM] | CC50 [2] [µM] | CC50 [3] [µM] | CC50 [4] [µM]
O=C(Nc1ccc(Cl)c(-c2nc3ccccc3o2)c1)c1ccccc1 | > 20 |  |  | 
O=C(Nc1ccc(F)c(-c2nc3ncccc3o2)c1)C1CCCO1 (stereo not drawn) | > 10 |  |  | 
O=C(Nc1ccc(F)c(-c2nc3cc(-c4ccsc4)cnc3[nH]2)c1)N1CCCC1 | 0.002 | > 50 | 6 | 
O=C(Nc1ccc(F)c(-c2nc3cnccc3o2)c1)c1ccco1 | > 20 |  |  | 
O=C(Nc1ccc(F)c(-c2nc3ncc(-c4cccc(Cl)c4)cc3o2)c1)c1ccco1 | 0.05 |  |  | > 50
O=C(Nc1ccc(F)c(-c2nc3cc(-c4cncnc4)cnc3[nH]2)c1)N1CCCC1 | 0.03 | > 50 | 12 | 
Cn1cccc1C(=O)Nc1ccc(F)c(-c2nc3ncccc3o2)c1 | 1.1 |  |  | > 50
Fc1ccc(N(Cc2ccccc2)Cc2ccccc2)cc1-c1nc2ncccc2o1 | 1.1 |  |  | > 50
Cc1ccoc1C(=O)Nc1ccc(F)c(-c2nc3ncccc3o2)c1 | 0.1 |  |  | > 50
O=C(Nc1ccc(Cl)c(C(=O)N2CCNCC2)c1)c1ccco1 | > 20 |  |  | 
Cc1ccc(C(=O)Nc2ccc(F)c(-c3nc4ncccc4o3)c2)o1 | 0.2 |  |  | > 50
O=C(Nc1ccc(Cl)c(-c2nc3ncccc3o2)c1)c1ccccc1 | 7.1 |  |  | > 50
O=C(Nc1ccc(F)c(-c2nc3cc(-c4cnc(Cl)nc4)cnc3[nH]2)c1)N1CCCC1 | 0.04 |  |  | 14.3
O=C(Nc1ccc(F)c(-c2nc3ncccc3o2)c1)c1cnccn1 | 0.9 |  |  | > 50
O=C(Nc1ccc(F)c(-c2nc3ncccc3o2)c1)c1cc2ccccc2o1 | > 10 |  |  | > 50
N#Cc1cnc2nc(-c3cc(NC(=O)c4ccco4)ccc3F)oc2c1 | 0.38 |  |  | > 50
Cc1cncc(-c2cnc3[nH]c(-c4cc(NC(=O)N5CCCC5)ccc4F)nc3c2)c1 | 0.01 | > 50 | > 50 | 
O=C(Nc1ccc(F)c(-c2nc3cc(-c4ccnc(Cl)c4)cnc3[nH]2)c1)N1CCCC1 | 0.004 | > 50 | > 50 | 
O=C(Nc1ccc(F)c(-c2nc3ccc(Cl)nc3[nH]2)c1)c1ccco1 | 10 |  |  | 
CC(=O)N(C(=O)c1ccco1)c1ccc(F)c(-c2nc3ncccc3o2)c1 | 0.5 |  |  | 
O=C(Nc1ccc(-c2ccncc2)c(-c2nc3ncccc3o2)c1)c1ccco1 | > 20 |  |  | 
O=C(Nc1ccc(Cl)c(-c2nc3ccccc3o2)c1)c1ccco1 | > 20 |  |  | 
O=C(Nc1ccc(Cl)c(-c2nc3ncccc3o2)c1)c1cccs1 | 1.5 |  |  | > 50
O=C(Nc1ccc(F)c(-c2nc3ncccc3o2)c1)c1ccco1 | 0.12 |  |  | > 50
O=C(Nc1ccc(F)c(-c2nc3ncccc3o2)c1)c1cnco1 | 1.9 |  |  | > 50

SMILES | EC50 [1] [µM] | CC50 [2] [µM] | CC50 [3] [µM] | CC50 [4] [µM]
O=C(Nc1ccc(F)c(-c2nc3cccnc3[nH]2)c1)c1ccco1 | 0.2 |  |  | 
O=C(Nc1ccc(Cl)c(-c2nc3ccccc3o2)c1)c1cccc(F)c1 | > 20 |  |  | 
O=C(Nc1ccc(F)c(CNc2ccc(Cl)cn2)c1)c1ccco1 | > 10 |  |  | 
O=C(Nc1ccc(Cl)c(-c2nc3ccccc3o2)c1)c1ccccc1F | > 20 |  |  | 
Fc1ccc(NC(=S)c2ccco2)cc1-c1nc2ncccc2o1 | 0.41 |  |  | > 50
CNC(=O)Nc1ccc(F)c(-c2nc3ncccc3o2)c1 | 3.8 |  |  | > 50
O=C(Nc1ccc(F)c(-c2nc3ncccc3o2)c1)c1cccnc1 | 7 |  |  | > 50
COc1ccc(NC(=O)c2ccco2)cc1-c1nc2ncccc2o1 | > 10 |  |  | > 50
CN(C(=O)c1ccco1)c1ccc(F)c(-c2nc3ncccc3o2)c1 | > 10 |  |  | > 50
Cc1cc(-c2cnc3[nH]c(-c4cc(NC(=O)N5CCCC5)ccc4F)nc3c2)ccc1F | 0.02 |  | > 50 | 
CC(=O)Nc1ccc(F)c(-c2nc3ncccc3o2)c1 | > 20 |  |  | > 50
Cc1ccccc1C(=O)Nc1ccc(Cl)c(-c2nc3ccccc3o2)c1 | > 20 |  |  | 
COc1ccc(-c2cnc3nc(-c4cc(NC(=O)c5ccco5)ccc4F)oc3c2)cc1 | 0.17 |  |  | 
O=C(Nc1ccc(F)c(-c2nc3ncccc3o2)c1)c1ccoc1 | 0.15 |  |  | > 50
O=S(=O)(Nc1ccc(Cl)c(-c2nc3ncccc3o2)c1)c1ccccc1 | > 20 |  |  | > 50
Nc1ccc(Cl)c(-c2nc3ncccc3o2)c1 | > 20 |  |  | 
Cc1cccc(-c2cnc3[nH]c(-c4cc(NC(=O)N5CCCC5)ccc4F)nc3c2)c1 | 0.002 | 10 | 5 | 
O=C(Nc1ccc(Cl)c(-c2nc3ncccc3o2)c1)N1CCCCC1 | 1.9 |  |  | 
O=C(Nc1ccc(F)c(-c2nc3cc(F)cnc3[nH]2)c1)c1ccco1 | 0.2 |  |  | 
O=C(Nc1ccc(F)c(-c2nc3ncc(-c4ccc(-c5ccccc5)cc4)cc3o2)c1)c1ccco1 | 0.42 |  |  | > 50
Nc1cccc(-c2cnc3[nH]c(-c4cc(NC(=O)N5CCCC5)ccc4F)nc3c2)c1 | 0.01 | 40 | 5 | 
O=C(Nc1ccc(F)c(-c2nc3cc(-c4ccc(Cl)nc4)cnc3[nH]2)c1)N1CCCC1 | 0.01 | > 50 | 3.8 | 
O=C(Nc1ccc(Cl)c(-c2nc3ncccc3o2)c1)N1CCCC1 | 0.09 | > 50 | > 50 | 
O=C(Nc1ccc(F)c(-c2nc3cc(-c4cncc(Cl)c4)cnc3[nH]2)c1)N1CCCC1 | 0.005 | > 50 | 38 | 
COc1cccc(-c2cnc3[nH]c(-c4cc(NC(=O)N5CCCC5)ccc4F)nc3c2)c1 | 0.01 | 35 | 3.6 | 

SMILES | EC50 [1] [µM] | CC50 [2] [µM] | CC50 [3] [µM] | CC50 [4] [µM]
Cc1ccc(NC(=O)c2ccco2)cc1-c1nc2ncccc2o1 | 0.43 |  |  | > 50
O=C(Nc1ccc(F)c(-c2nc3ncc(Br)cc3o2)c1)c1ccco1 | 0.23 |  |  | > 50
O=C(Nc1ccc(Cl)c(-c2nc3ccccc3o2)c1)C1CCCCC1 | > 20 |  |  | 
CS(=O)(=O)Nc1ccc(Cl)c(-c2nc3ncccc3o2)c1 | 6.1 |  |  | > 50
COc1cc([C@@H]2c3cc4c(cc3[C@H](O)[C@H]3COC(=O)[C@H]23)OCO4)cc(OC)c1OC [PODOFILOX] |  |  |  | 0.014
CC(=O)c1cccc(-c2cnc3[nH]c(-c4cc(NC(=O)N5CCCC5)ccc4F)nc3c2)c1 | 0.003 |  |  | 
O=C(Nc1ccc(F)c(C(=O)Nc2ccc(Cl)cn2)c1)c1ccco1 | 7 |  |  | 
O=C(Nc1ccc(-c2ccc(F)cc2)c(-c2nc3ncccc3o2)c1)c1ccco1 | > 50 |  |  | > 50
N=C(N)c1ccc(OCCCCCOc2ccc(C(=N)N)cc2)cc1 [PENTAMIDINE] | 0.00174 |  |  | 
O=C(Nc1ccc(Cl)c(C(=O)N2CCOCC2)c1)c1ccco1 | > 20 |  |  | 
O=C(Nc1ccc(F)c(-c2nc3c(Cl)ccnc3[nH]2)c1)c1ccco1 | 0.12 |  |  | 
Fc1ccc(NCc2ccccc2)cc1-c1nc2ncccc2o1 | > 20 |  |  | 
CN(C)C(=O)Nc1ccc(Cl)c(-c2nc3ncccc3o2)c1 | 0.4 |  |  | > 50
Cn1cncc1C(=O)Nc1ccc(F)c(-c2nc3ncccc3o2)c1 | > 20 |  |  | > 50
O=C(Nc1ccc(F)c(-c2nc3cc(-c4cccs4)cnc3[nH]2)c1)N1CCCC1 | 0.004 |  | 9 | 
Cc1cccc(C(=O)Nc2ccc(Cl)c(-c3nc4ccccc4o3)c2)c1 | > 20 |  |  | 
O=C(Nc1ccccc1)Nc1ccc(Cl)c(-c2nc3ncccc3o2)c1 | 12 |  |  | > 50
CCN(CC)CCCC(C)Nc1c2ccc(Cl)cc2nc2ccc(OC)cc12 (stereo not drawn) [QUINACRINE] |  | 9.78 | 3.92 | 
N#Cc1ccc(NC(=O)c2ccco2)cc1-c1nc2ncccc2o1 | 0.4 |  |  | > 50
O=C(Nc1ccc(-c2ccc(F)c(F)c2)c(-c2nc3ncccc3o2)c1)c1ccco1 | > 50 |  |  | > 50
CC(C)NC(=O)Nc1ccc(Cl)c(-c2nc3ncccc3o2)c1 | 1 |  |  | > 50
CN1CCN(C(=O)c2cc(NC(=O)c3ccco3)ccc2Cl)CC1 | > 20 |  |  | 
O=C(Nc1ccc(F)c(-c2nc3cc(-c4ccccc4Cl)cnc3[nH]2)c1)N1CCCC1 | 0.005 |  |  | 
